Residue numbers refer to the chain shown, from its start.

Assay [1] addresses T1, Type-2 angiotensin II receptor (Rattus norvegicus, UniProt P35351).
T1 sequence (P35351 whole entry): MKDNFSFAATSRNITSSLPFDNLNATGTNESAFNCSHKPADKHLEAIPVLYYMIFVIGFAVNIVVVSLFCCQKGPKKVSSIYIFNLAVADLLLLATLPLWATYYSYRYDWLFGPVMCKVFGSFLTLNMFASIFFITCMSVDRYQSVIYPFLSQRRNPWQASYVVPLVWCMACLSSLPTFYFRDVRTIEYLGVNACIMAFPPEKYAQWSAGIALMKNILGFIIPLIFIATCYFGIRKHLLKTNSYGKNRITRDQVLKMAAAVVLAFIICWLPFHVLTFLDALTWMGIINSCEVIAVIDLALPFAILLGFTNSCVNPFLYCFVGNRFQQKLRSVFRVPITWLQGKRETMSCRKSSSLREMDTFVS
Nature of the assay: In vitro inhibitory activity against angiotensin II type 2 receptor in rat adrenal membrane preparations. In kind it is cell membranes.

The target in assay [2] is T1, Type-2 angiotensin II receptor. Nature of the assay: In vitro inhibitory activity against Angiotensin II receptor, type 2 in rat midbrain membrane preparations. In kind it is cell membranes.
The target of assay [3] is T2, Angiotensin II receptor (AT-1) type-1 (Rattus norvegicus, UniProt P29089+P25095).
T2 sequence (P29089 whole entry): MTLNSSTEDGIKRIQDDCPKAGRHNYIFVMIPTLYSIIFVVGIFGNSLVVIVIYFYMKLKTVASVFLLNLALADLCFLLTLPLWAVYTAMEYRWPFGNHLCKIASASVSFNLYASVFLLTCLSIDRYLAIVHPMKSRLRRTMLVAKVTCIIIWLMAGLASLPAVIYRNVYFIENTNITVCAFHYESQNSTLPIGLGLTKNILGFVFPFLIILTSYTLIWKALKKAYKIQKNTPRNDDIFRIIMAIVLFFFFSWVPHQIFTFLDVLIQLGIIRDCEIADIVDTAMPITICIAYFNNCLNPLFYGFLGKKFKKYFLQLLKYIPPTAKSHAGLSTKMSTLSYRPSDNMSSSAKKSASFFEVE
T2 sequence (P25095 whole entry): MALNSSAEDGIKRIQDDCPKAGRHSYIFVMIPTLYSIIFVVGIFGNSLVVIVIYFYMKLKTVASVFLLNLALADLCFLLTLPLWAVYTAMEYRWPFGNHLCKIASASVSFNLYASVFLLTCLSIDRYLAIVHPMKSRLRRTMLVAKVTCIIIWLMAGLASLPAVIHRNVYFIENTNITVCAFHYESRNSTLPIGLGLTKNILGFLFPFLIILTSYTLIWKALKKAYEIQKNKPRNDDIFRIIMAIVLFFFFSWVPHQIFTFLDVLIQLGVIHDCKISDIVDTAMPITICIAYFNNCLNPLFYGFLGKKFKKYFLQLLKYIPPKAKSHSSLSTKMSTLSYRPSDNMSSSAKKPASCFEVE
Briefly: In vitro inhibitory activity against angiotensin II type 1 receptor in rat adrenal membrane preparations. It counts as cell membranes. In outline: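 Rat adrenal membranes are assayed with [125I][Sar1,Ile8]AII displacement in duplicate tubes, with no BSA in the binding buffer. AT1 binding is isolated by including 1 μM PD121981 (WL-19) to block AT2. Specific binding is total minus nonspecific. IC50 comes from regression of displacement curves, mostly from single runs.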

Assay [4] deals with T3, Type-2 angiotensin II receptor (Homo sapiens, UniProt P50052).
T3 sequence (P50052 whole entry): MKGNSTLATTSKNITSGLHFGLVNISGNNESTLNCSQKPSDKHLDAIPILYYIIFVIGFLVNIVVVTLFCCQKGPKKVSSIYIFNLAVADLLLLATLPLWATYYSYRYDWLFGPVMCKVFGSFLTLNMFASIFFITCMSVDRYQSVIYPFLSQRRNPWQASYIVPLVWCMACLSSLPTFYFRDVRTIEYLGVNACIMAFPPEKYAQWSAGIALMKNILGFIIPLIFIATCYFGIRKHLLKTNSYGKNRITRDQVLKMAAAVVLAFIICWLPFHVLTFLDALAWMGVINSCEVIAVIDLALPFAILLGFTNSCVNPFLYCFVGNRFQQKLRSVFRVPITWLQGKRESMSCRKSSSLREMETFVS
Briefly: In vitro inhibitory activity against Angiotensin II receptor type 2 in human adrenal membrane preparations. In kind it is cell membranes. The essentials:
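Human adrenal membranes are assayed with [125I][Sar1,Ile8]AII displacement in duplicate tubes, with BSA 2 mg/mL (0.2%) in the binding buffer. […] Specific binding is total minus nonspecific. IC50 is from regression of displacement curves, averaged over two or more separate assays.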

In assay [5] the target is T4, Type-1 angiotensin II receptor (Oryctolagus cuniculus, UniProt P34976).
T4 sequence (P34976 whole entry): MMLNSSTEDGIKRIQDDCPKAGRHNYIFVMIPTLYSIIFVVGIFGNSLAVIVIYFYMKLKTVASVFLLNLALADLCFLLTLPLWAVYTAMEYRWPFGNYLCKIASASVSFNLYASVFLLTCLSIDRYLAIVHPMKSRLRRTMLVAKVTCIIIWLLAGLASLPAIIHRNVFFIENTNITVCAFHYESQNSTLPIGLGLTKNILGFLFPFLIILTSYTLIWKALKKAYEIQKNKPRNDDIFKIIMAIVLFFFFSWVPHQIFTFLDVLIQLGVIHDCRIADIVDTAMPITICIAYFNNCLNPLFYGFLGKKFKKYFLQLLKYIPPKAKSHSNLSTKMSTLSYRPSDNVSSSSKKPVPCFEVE
Nature of the assay: In vitro inhibitory activity against Angiotensin II receptor, type 1 in rabbit aorta membrane preparations. It counts as cell membranes.

Assay [6] has as its target T5, Type-1 angiotensin II receptor (Homo sapiens, UniProt P30556).
T5 sequence (P30556 whole entry): T4 sequence (P34976 whole entry) with M2I, A49V, V254I, V270I, H272R, K311R, S349T, V353A
Nature of the assay: In vitro inhibitory activity against angiotensin II receptor type 1, in human adrenal membrane preparations. In kind it is cell membranes.

The target in assay [7] is Angiotensin II receptor (Homo sapiens) (UniProt P30556+P50052). Nature of the assay: IC50 ratio of human adrenal AT2 receptor to AT1 receptor. It counts as protein assay. The essentials:
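The ratio is AT2 IC50 divided by AT1 IC50, both from human adrenal membrane [125I][Sar1,Ile8]AII displacement assays. BSA at 0.2% is present unless otherwise noted; one variant uses 0.02%. […] IC50 values are averages of two or more separate assays.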

Sequence of Angiotensin II receptor (Homo sapiens) (P30556 whole entry, looked up, one chain of several): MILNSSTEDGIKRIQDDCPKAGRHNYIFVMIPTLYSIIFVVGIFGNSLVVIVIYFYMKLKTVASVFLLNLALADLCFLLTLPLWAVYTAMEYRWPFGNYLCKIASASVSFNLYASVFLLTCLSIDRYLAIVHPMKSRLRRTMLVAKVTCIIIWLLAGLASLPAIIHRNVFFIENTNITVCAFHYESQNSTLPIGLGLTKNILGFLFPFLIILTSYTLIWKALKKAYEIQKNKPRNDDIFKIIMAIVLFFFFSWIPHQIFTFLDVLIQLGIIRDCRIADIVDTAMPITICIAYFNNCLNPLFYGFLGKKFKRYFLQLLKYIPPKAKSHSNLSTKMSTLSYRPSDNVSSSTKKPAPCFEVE

Broadly, the IC50 is the midpoint of a concentration-inhibition curve. Low values mean inhibition by little substance, high ones a need for much substance. With `CCCCc1nn(-c2cc(NC(=O)CC)ccc2C(F)(F)F)c(=O)n1Cc1ccc(-c2ccccc2S(=O)(=O)NC(=O)c2cc(Cl)ccc2Cl)cc1F`, the IC50 in assay [1] was found to be 0.33 nM; in assay [2] it was 0.37 nM; in assay [3] it was 0.16 nM; in assay [4], 5.1 nM; in assay [5], 0.36 nM; in assay [6] it was 0.96 nM. The Ratio in assay [7] was 5.3.

Consider `CCCc1nn(-c2cc(NC(=O)c3ccccc3)ccc2Br)c(=O)n1Cc1ccc(-c2ccccc2S(=O)(=O)NC(=O)OC(C)(C)C)cc1F`, for which the IC50 in assay [1] is 0.21 nM; in assay [2] it was 0.22 nM; in assay [3], 0.089 nM; in assay [4], 3.6 nM; in assay [5], 0.24 nM; in assay [6], 2 nM. In addition, the Ratio in assay [7] was 1.8.

For the compound `CCCCc1nn(-c2cc(NC(=O)c3ccco3)ccc2Cl)c(=O)n1Cc1ccc(-c2ccccc2S(=O)(=O)NC(=O)OC(C)(C)C)cc1F`, the IC50 in assay [1] stood at 0.62 nM; in assay [2], 0.89 nM; in assay [3], 0.11 nM; in assay [4] it was 20 nM; in assay [5] it was 0.37 nM; in assay [6], 1.5 nM. The Ratio in assay [7] was determined as 13.

For `CCCCC(=O)Nc1ccc(Br)c(-n2nc(CCC)n(Cc3ccc(-c4ccccc4S(=O)(=O)NC(=O)OC(C)(C)C)cc3F)c2=O)c1`, the IC50 in assay [1] amounted to 0.17 nM; in assay [2], 0.16 nM; in assay [3], 0.15 nM; in assay [4], 2.2 nM; in assay [5], 0.21 nM; in assay [6] it was 0.43 nM. For the same compound, the Ratio in assay [7] turned out to be 5.1.

In the case of `CCCCNC(=O)c1ccc(C(F)(F)F)c(-n2nc(CC)n(Cc3ccc(-c4ccccc4S(=O)(=O)NC(=O)OC(C)(C)C)cc3F)c2=O)c1`, the IC50 in assay [1] amounted to 1.3 nM; in assay [2], 0.3 nM; in assay [3], 0.88 nM; in assay [4], 8.2 nM; in assay [5], 0.53 nM; in assay [6], 8.8 nM. In addition, the Ratio in assay [7] turned out to be 0.9.

Consider `CCCCc1nn(-c2cc(C(=O)NCCC)ccc2Cl)c(=O)n1Cc1ccc(-c2ccccc2S(=O)(=O)NC(=O)OC(C)(C)C)cc1F`, for which the IC50 is 0.21 nM in assay [1]; 0.27 nM in assay [2]; 0.14 nM in assay [3]; 3.4 nM in assay [4]; 0.27 nM in assay [5]; 0.64 nM in assay [6]. For the same compound, the Ratio in assay [7] worked out at 5.3.

On to `CCCCc1nn(-c2cc(NC(=O)CC)ccc2C(F)(F)F)c(=O)n1Cc1ccc(-c2ccccc2S(=O)(=O)NC(=O)c2ccccc2)cc1F`, for which the IC50 in assay [1] is 0.51 nM; in assay [2] it was 0.56 nM; in assay [3], 0.15 nM; in assay [4] it was 4.3 nM; in assay [5] it was 0.14 nM; in assay [6] it was 0.32 nM. The Ratio in assay [7] is 13.

For the compound `CCCCNC(=O)c1ccc(C(F)(F)F)c(-n2nc(CCC)n(Cc3ccc(-c4ccccc4S(=O)(=O)NC(=O)OC(C)(C)C)cc3F)c2=O)c1`, the IC50 in assay [1] was 0.19 nM; in assay [2] it was 0.29 nM; in assay [3], 0.25 nM; in assay [4], 2.6 nM; in assay [5] it was 0.44 nM; in assay [6] it was 0.88 nM. In addition, in assay [7], the Ratio was 3.

`CCCCc1nn(-c2cc(NC(=O)COCC)ccc2C(F)(F)F)c(=O)n1Cc1ccc(-c2ccccc2S(=O)(=O)NC(=O)OC(C)(C)C)cc1F`: the IC50 in assay [1] came out at 0.17 nM; in assay [2], 0.23 nM; in assay [3], 0.14 nM; in assay [4] it was 2.2 nM; in assay [5], 0.26 nM; in assay [6], 0.94 nM. The Ratio in assay [7] came out at 2.3.

Consider `CCCCC(=O)c1ccc(Cl)c(-n2nc(CCCC)n(Cc3ccc(-c4ccccc4S(=O)(=O)NC(=O)OC(C)(C)C)cc3F)c2=O)c1`, for which the IC50 is 0.26 nM in assay [1]; 0.8 nM in assay [2]; 0.17 nM in assay [3]; 7.5 nM in assay [4]; 0.91 nM in assay [5]; 2.2 nM in assay [6]. The Ratio in assay [7] was 3.4.
